# ChEMBL document CHEMBL1146380, “Synthesis, antimicrobial activity, and QSAR studies of furan-3-carboxamides” (2007)
# Calls of active or inactive are those of the source. The calls are words filed in the database; no cut-off is given here.
# Key:
# Fusarium solani = experiment: Antimicrobial activity against Fusarium solani isolate by broth microdilution method; format: functional
# Sporothrix schenckii = experiment: Antimicrobial activity against Sporothrix schenckii ATCC 1146 by broth microdilution method; format: functional
# Aspergillus niger = experiment: Antimicrobial activity against Aspergillus niger isolate by broth microdilution method; format: functional
# Candida dubliniensis = experiment: Antimicrobial activity against Candida dubliniensis CBS 7987 by broth microdilution method; format: functional
# How it was run: (§1)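 Yeasts grown on potato dextrose agar. Inoculum was standardized by McFarland turbidity as for bacteria, into RPMI 1640 broth (M27-A2). DMSO-dissolved compound was tested in twofold dilutions from 320 to 1.25 at 35 °C for 24 h, in duplicate. MIC was the lowest concentration completely inhibiting visible growth. Fungicidal concentration was read by subculturing 20 µL from clear wells on Sabouraud dextrose agar at 35 °C.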
# Rhizopus arrhizus = experiment: Antimicrobial activity against Rhizopus oryzae isolate by broth microdilution method; format: functional
# Prototheca zopfii = experiment: Antimicrobial activity against Prototheca zopfii by broth microdilution method; format: functional
# How it was run: (§2)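 Organism grown on potato dextrose agar, with turbidity-standardized inoculum in RPMI 1640 broth (M27-A2). DMSO-dissolved compound was tested in twofold dilutions from 320 to 1.25 at 35 °C, incubated up to 72 h, in duplicate. MIC was the lowest concentration with no visible growth. Cidal concentration was read by subculturing 20 µL from clear wells on Sabouraud dextrose agar, incubated for the same period.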
# Pseudomonas aeruginosa = experiment: Antimicrobial activity against Pseudomonas aeruginosa ATCC 27853 by broth microdilution method; format: functional
# How it was run: (§3)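 Bacteria grown overnight on Mueller–Hinton agar. Colonies were suspended in saline to McFarland turbidity (about 10^8 cfu/mL), diluted 1:100 in saline, then 1:20 in Mueller–Hinton broth, giving 5 · 10^4 cfu/mL per well. DMSO-dissolved compound was tested in twofold dilutions from 320 to 1.25 at 35 °C for 24 h. MIC was the lowest concentration with no visible turbidity (M7-A4). Bactericidal concentration was read by subculturing clear wells on Mueller–Hinton agar.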
# Candida albicans = experiment: Antimicrobial activity against Candida albicans ATCC 44373 by broth microdilution method; format: functional; how it was run: as §1
# Aspergillus fumigatus = experiment: Antimicrobial activity against Aspergillus fumigatus isolate by broth microdilution method; format: functional
# Scedosporium boydii = experiment: Antimicrobial activity against Pseudallescheria boydii isolate by broth microdilution method; format: functional
# Staphylococcus aureus = experiment: Antimicrobial activity against Staphylococcus aureus ATCC 25923 by broth microdilution method; format: functional; settings: for MBC: read-out: MFC; how it was run: as §3
# Saccharomyces cerevisiae = experiment: Antimicrobial activity against Saccharomyces cerevisiae ATCC 2601 by broth microdilution method; format: functional; how it was run: as §2
# Aspergillus flavus = experiment: Antimicrobial activity against Aspergillus flavus isolate by broth microdilution method; format: functional
# [1] = system: Cryptococcus deneoformans; experiment: Antimicrobial activity against Cryptococcus neoformans var.neoformans serotype D ATCC 28952 by broth microdilution method; format: functional; how it was run: as §2
# [2] = Antimicrobial activity against Salmonella setubal ATCC 19196 by broth microdilution method; format: functional, Salmonella enterica subsp. enterica serovar Setubal; settings: Salmonella enterica; how it was run: as §3
# Aspergillus terreus = experiment: Antimicrobial activity against Aspergillus terreus isolate by broth microdilution method; format: functional
# Nakaseomyces glabratus = experiment: Antimicrobial activity against Candida glabrata […] by broth microdilution method; format: functional; how it was run: as §1
# Escherichia coli = experiment: Antimicrobial activity against Escherichia coli ATCC 25922 by broth microdilution method; format: functional; how it was run: as §3
# Klebsiella pneumoniae = experiment: Antimicrobial activity against Klebsiella pneumoniae ATCC 1003 by broth microdilution method; format: functional; settings: for MBC: read-out: MFC; how it was run: as §3
MIC (Fusarium solani),MIC (Sporothrix schenckii) [µg/mL],MIC (Aspergillus niger) [µg/mL],MIC (Candida dubliniensis) [µg/mL],MIC (Rhizopus arrhizus) [µg/mL],MIC (Prototheca zopfii) [µg/mL],MIC (Pseudomonas aeruginosa) [µg/mL],MIC (Candida albicans) [µg/mL],MIC (Aspergillus fumigatus) [µg/mL],MIC (Scedosporium boydii) [µg/mL],MIC (Staphylococcus aureus) [µg/mL],MIC (Saccharomyces cerevisiae) [µg/mL],MIC [2] [µg/mL],MIC (Escherichia coli) [µg/mL],MIC (Klebsiella pneumoniae) [µg/mL],Compound,MFC (Candida dubliniensis) [µg/mL],MBC (Pseudomonas aeruginosa) [µg/mL],MFC (Candida albicans) [µg/mL],MBC (Staphylococcus aureus) [µg/mL],Activity (Aspergillus flavus),further results
inactive,320,320,80,320,320,160,80,320,40,80,160,320,160,160,CN(C)c1ccc(CNC(=O)c2ccoc2)cc1,160,160,160,80,inactive,Activity (Sporothrix schenckii): inactive; Activity (Aspergillus niger): inactive; Activity (Rhizopus arrhizus): inactive; Activity (Prototheca zopfii): inactive; Activity (Aspergillus fumigatus): inactive; MFC (Scedosporium boydii): 320 µg/mL; Activity (Saccharomyces cerevisiae): inactive; MIC (Aspergillus flavus): 320 µg/mL; MFC [1]: 320 µg/mL; MIC [1]: 160 µg/mL; MBC [2]: 320 µg/mL; Activity (Aspergillus terreus): inactive; MFC (Nakaseomyces glabratus): 160 µg/mL; MIC (Nakaseomyces glabratus): 80 µg/mL; Activity (Escherichia coli): inactive; MBC (Klebsiella pneumoniae): 160 µg/mL
320 µg/mL,320,320,80,320,40,10,160,160,160,20,160,160,160,20,O=C(Nc1ccccc1O)c1ccoc1,160,160,320,320,inactive,Activity (Fusarium solani): inactive; MFC (Sporothrix schenckii): 320 µg/mL; MFC (Aspergillus niger): 320 µg/mL; MFC (Rhizopus arrhizus): 320 µg/mL; MFC (Prototheca zopfii): 80 µg/mL; MFC (Aspergillus fumigatus): 320 µg/mL; MFC (Scedosporium boydii): 160 µg/mL; MFC (Saccharomyces cerevisiae): 160 µg/mL; MIC (Aspergillus flavus): 320 µg/mL; MFC [1]: 20 µg/mL; MIC [1]: 5 µg/mL; MBC [2]: 320 µg/mL; Activity (Aspergillus terreus): inactive; MIC (Aspergillus terreus): 320 µg/mL; MFC (Nakaseomyces glabratus): 160 µg/mL; MIC (Nakaseomyces glabratus): 160 µg/mL; MBC (Escherichia coli): 320 µg/mL; MBC (Klebsiella pneumoniae): 320 µg/mL
320 µg/mL,320,320,40,320,80,40,40,320,,320,80,160,160,320,O=C(Nn1cnnc1)c1ccoc1,40,160,40,320,inactive,Activity (Fusarium solani): inactive; Activity (Sporothrix schenckii): inactive; Activity (Rhizopus arrhizus): inactive; MFC (Prototheca zopfii): 320 µg/mL; MFC (Aspergillus fumigatus): 320 µg/mL; Activity (Scedosporium boydii): inactive; MFC (Saccharomyces cerevisiae): 160 µg/mL; MFC [1]: 40 µg/mL; MIC [1]: 10 µg/mL; MBC [2]: 320 µg/mL; MFC (Aspergillus terreus): 320 µg/mL; MIC (Aspergillus terreus): 320 µg/mL; MFC (Nakaseomyces glabratus): 80 µg/mL; MIC (Nakaseomyces glabratus): 40 µg/mL; MBC (Escherichia coli): 320 µg/mL; Activity (Klebsiella pneumoniae): inactive

Compound,MIC (Fusarium solani),MIC (Sporothrix schenckii) [µg/mL],MIC (Aspergillus niger) [µg/mL],MIC (Candida dubliniensis) [µg/mL],MIC (Rhizopus arrhizus) [µg/mL],MIC (Prototheca zopfii) [µg/mL],MIC (Pseudomonas aeruginosa) [µg/mL],MIC (Candida albicans) [µg/mL],MIC (Aspergillus fumigatus) [µg/mL],MIC (Scedosporium boydii) [µg/mL],MIC (Staphylococcus aureus) [µg/mL],MIC (Saccharomyces cerevisiae) [µg/mL],MIC [2] [µg/mL],MIC (Escherichia coli) [µg/mL],MIC (Klebsiella pneumoniae) [µg/mL],MFC (Candida dubliniensis) [µg/mL],MBC (Pseudomonas aeruginosa) [µg/mL],MFC (Candida albicans) [µg/mL],MBC (Staphylococcus aureus) [µg/mL],Activity (Aspergillus flavus),further results
C[C@@H](O)[C@H]1C(=O)N2C(C(=O)O)=C(SCCNC=N)C[C@H]12 [IMIPENEM ANHYDROUS],,,,,,,2,,,,0.06,,< 4,0.06,< 4,,,,,,
C[C@@H]1[C@H](O)[C@@H](C)/C=C/C=C/C=C/C=C/C=C/C=C/C=C/[C@H](O[C@@H]2O[C@H](C)[C@@H](O)[C@H](N)[C@@H]2O)C[C@@H]2O[C@](O)(C[C@@H](O)C[C@@H](O)[C@H](O)CC[C@@H](O)C[C@@H](O)CC(=O)O[C@H]1C)C[C@H](O)[C@H]2C(=O)O [AMPHOTERICIN B],1 µg/mL,0.5,1,,1,0.5,,,1,4,,,,,,,,,,,MIC (Aspergillus flavus): 1 µg/mL; MIC (Aspergillus terreus): 2 µg/mL
